# Test results published in ChEMBL document CHEMBL4152275, “Discovery of novel small molecule TLR4 inhibitors as potent anti-inflammatory agents” (Eur J Med Chem, 2018).
# Assays:
# Toll-like receptor 4 [1] = biological target: T1, Toll-like receptor 4 (Homo sapiens, UniProt O00206); test: Antagonist activity at human TLR4 expressed in HEK blue cells coexpressing MD-2/CD14 assessed as inhibition of LPS-induced NF-kappaB activation-mediated SEAP production after 24 hrs; assay type: cell-based
# Method in brief: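 HEK293 cells stably carrying human TLR4, MD-2, CD14 and an NF-κB-inducible SEAP reporter were seeded at 4×10^4/well, grown 24 h, then switched to unsupplemented DMEM. Cells were treated with 20 ng/mL LPS plus compound (1.56–100 µM; from 10 mM DMSO stocks) for 24 h. Supernatant SEAP was read with QUANTI-Blue at OD620 after 15–30 min at 37°C. Two independent experiments in triplicate.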
# HCN2 channel [2] = test: Inhibition of HCN2 (unknown origin) expressed in COS7 cells assessed as amplitude of inward current (I/I0 ratio) at 10 uM at -40 mV holding potential by pach clamp electrophysiology assay; details: Homo sapiens
# HCN4 channel [3] = test: Inhibition of HCN4 (unknown origin) expressed in COS7 cells assessed as amplitude of inward current (I/I0 ratio) at 10 uM at -40 mV holding potential by pach clamp electrophysiology assay; details: Homo sapiens
# [4] = Cytotoxicity against human HEK-Blue cells assessed as decrease in cell viability up to 100 uM after 24 hrs by CCK-8 assay; assay type: cell-based
# Method in brief: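 HEK-Blue hTLR4 cells were incubated with 40 ng/mL LPS and compound (0–100 µM) for 24 h. Viability was measured by CCK-8 absorbance at 450 nm.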
# Toll-like receptor 4 [5] = biological target: T1, Toll-like receptor 4; test: Antagonist activity at human TLR4 expressed in HEK blue cell lysates assessed as inhibition of LPS-induced TLR4 protein expression after 24 hrs by Western blot method
# Method in brief: (§1)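 HEK-Blue hTLR4 cells at 1×10^6/well were grown 24 h in DMEM + 10% FBS, then switched to unsupplemented DMEM. Cells were treated with 40 ng/mL LPS and compound (0–20 µM) for 24 h, then lysed on ice. Protein was measured by BCA, run on 10% SDS-PAGE and blotted to PVDF. Blots were probed with anti-TLR4 (overnight, 4°C) with ECL detection; GAPDH served as loading control.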
# Toll-like receptor 4 [6] = biological target: T1, Toll-like receptor 4; test: Antagonist activity at human TLR4 expressed in HEK blue cell lysates assessed as inhibition of LPS-induced TLR4 protein expression at 10 uM after 24 hrs by Western blot method relative to control; method in brief: as §1
# [7] = biological target: Toll-like receptor 4 (Mus musculus) (UniProt Q9QUK6); test: Antagonist activity at TLR4 in mouse BV2 cells assessed as inhibition of LPS-induced NO production after 24 hrs by Griess assay
# Toll-like receptor 4 [8] = biological target: T1, Toll-like receptor 4; test: Antagonist activity at TLR4 in human PBMC assessed as inhibition of LPS-induced TNFalpha production at 20 uM after 24 hrs by ELISA relative to control; assay type: cell-based
# Method in brief: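 Human PBMC at 1×10^6 cells/well in RPMI 1640 were given compound with or without 10 ng/mL LPS for 24 h at 37°C, 5% CO2. Supernatants were frozen at −80°C, then TNF-α was quantified by sandwich ELISA against a recombinant human standard. Each sample was run in triplicate; three independent experiments, mean ± SD.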
# HCN2 channel [9] = test: Inhibition of HCN2 (unknown origin) expressed in COS7 cells assessed as Tact time at 10 uM at -40 mV holding potential measured at -120 mV by pach clamp electrophysiology assay (reference value: 242.9 +/- 24 milliseconds); details: Homo sapiens
# HCN4 channel [10] = test: Inhibition of HCN4 (unknown origin) expressed in COS7 cells assessed as Tact time at 10 uM at -40 mV holding potential measured at -120 mV by pach clamp electrophysiology assay (reference value: 780.9 +/- 59.2 milliseconds); details: Homo sapiens
# [11] = biological target: T2, Toll-like receptor 4 (Mus musculus) (UniProt Q9QUK6); test: Antagonist activity at TLR4 in mouse RAW264.7 cells assessed as inhibition of LPS-induced NO production after 24 hrs by Griess assay; assay type: cell-based
# T2 sequence (whole entry): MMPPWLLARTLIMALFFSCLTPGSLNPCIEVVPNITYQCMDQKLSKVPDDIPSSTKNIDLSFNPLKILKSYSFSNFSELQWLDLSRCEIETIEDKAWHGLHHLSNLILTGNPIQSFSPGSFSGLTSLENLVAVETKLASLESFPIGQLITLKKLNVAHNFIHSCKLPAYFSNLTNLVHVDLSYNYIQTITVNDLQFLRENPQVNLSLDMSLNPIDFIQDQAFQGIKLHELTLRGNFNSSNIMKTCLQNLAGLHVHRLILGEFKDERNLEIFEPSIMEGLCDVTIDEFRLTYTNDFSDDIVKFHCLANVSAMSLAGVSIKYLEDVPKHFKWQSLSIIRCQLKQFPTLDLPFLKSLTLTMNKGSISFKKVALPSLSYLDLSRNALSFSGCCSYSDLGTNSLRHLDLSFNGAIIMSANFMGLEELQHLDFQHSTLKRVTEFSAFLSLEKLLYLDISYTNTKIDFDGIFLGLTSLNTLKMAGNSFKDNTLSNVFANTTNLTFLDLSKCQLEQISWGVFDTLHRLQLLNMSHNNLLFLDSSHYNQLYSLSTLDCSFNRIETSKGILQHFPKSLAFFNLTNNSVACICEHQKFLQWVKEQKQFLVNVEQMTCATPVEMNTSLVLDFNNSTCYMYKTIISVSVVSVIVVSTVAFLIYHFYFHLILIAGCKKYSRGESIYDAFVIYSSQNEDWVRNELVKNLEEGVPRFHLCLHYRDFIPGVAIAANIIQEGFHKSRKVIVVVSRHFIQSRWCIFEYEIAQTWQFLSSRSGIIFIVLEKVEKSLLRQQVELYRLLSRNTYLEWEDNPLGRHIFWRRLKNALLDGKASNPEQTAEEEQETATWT
# Method in brief: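 RAW264.7 or BV-2 cells were seeded at 50,000/well in DMEM + 10% FBS with penicillin/streptomycin and pre-incubated 24 h at 37°C, 5% CO2. Medium was replaced with unsupplemented DMEM. Cells were treated with 40 ng/mL LPS plus graded compound for 24 h. Supernatant nitrite was read by Griess reaction (sulfanilic acid/phosphoric acid, then naphthylethylenediamine, 10 min each) against a nitrite standard.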
# HCN4 channel [12] = test: Inhibition of HCN4 (unknown origin) expressed in COS7 cells assessed as Tdeact time at 10 uM at -40 mV holding potential measured at +50 mV by pach clamp electrophysiology assay (reference value: 92.9 +/- 9.5 milliseconds); details: Homo sapiens
# HCN4 channel [13] = test: Inhibition of HCN4 (unknown origin) expressed in COS7 cells assessed as change in half activation potential at 10 uM at -40 mV holding potential by pach clamp electrophysiology assay; details: Homo sapiens
# HCN2 channel [14] = test: Inhibition of HCN2 (unknown origin) expressed in COS7 cells assessed as Tdeact time at 10 uM at -40 mV holding potential measured at +50 mV by pach clamp electrophysiology assay (reference value: 66 +/- 4.2 milliseconds); details: Homo sapiens
# HCN2 channel [15] = test: Inhibition of HCN2 (unknown origin) expressed in COS7 cells assessed as change in half activation potential at 10 uM at -40 mV holding potential by pach clamp electrophysiology assay; details: Homo sapiens
# T1 sequence (O00206 whole entry): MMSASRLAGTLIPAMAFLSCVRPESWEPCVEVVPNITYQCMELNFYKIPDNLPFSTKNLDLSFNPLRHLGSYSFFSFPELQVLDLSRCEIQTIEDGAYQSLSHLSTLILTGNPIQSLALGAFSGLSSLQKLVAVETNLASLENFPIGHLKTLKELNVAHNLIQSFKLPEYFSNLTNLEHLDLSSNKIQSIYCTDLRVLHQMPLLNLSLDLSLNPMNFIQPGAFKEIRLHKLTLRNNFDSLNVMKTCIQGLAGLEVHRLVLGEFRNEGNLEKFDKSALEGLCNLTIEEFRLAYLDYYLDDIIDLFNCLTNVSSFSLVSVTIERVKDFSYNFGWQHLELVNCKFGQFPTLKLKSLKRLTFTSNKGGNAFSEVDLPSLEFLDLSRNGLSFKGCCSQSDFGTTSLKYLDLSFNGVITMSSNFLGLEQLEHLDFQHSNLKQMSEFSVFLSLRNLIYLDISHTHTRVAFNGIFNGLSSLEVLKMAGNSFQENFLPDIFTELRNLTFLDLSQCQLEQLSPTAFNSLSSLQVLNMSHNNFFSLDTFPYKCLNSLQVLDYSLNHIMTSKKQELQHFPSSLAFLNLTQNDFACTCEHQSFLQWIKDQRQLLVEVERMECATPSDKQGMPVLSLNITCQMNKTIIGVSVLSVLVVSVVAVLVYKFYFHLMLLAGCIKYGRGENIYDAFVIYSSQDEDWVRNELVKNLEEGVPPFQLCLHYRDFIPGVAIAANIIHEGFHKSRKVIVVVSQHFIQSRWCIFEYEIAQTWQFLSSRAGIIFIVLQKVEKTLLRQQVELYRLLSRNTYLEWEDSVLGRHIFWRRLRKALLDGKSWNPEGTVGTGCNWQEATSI
compound,measurement,setting,value
Cc1nn(Cc2ccccc2Cl)c(C)c1CN(C)CC(O)CCOc1cccc2[nH]c3ccccc3c12 (stereo not given),IC50,Toll-like receptor 4 [1]; read-out: IC50,15.1 µM
O=C(c1ccccc1)c1cc(Cl)ccc1NCC(O)COc1cccc2[nH]c3ccccc3c12 (stereo not given),IC50,Toll-like receptor 4 [1]; read-out: IC50,21.1 µM
COc1ccccc1OCCNCC(O)COc1cccc2[nH]c3ccccc3c12 (stereo not given) [CARVEDILOL],IC50,Toll-like receptor 4 [1]; read-out: IC50,33.2 µM
Cc1nn(Cc2ccc(Cl)cc2)c(C)c1CN(C)CC(O)COc1cccc2[nH]c3ccccc3c12 (stereo not given),IC50,Toll-like receptor 4 [1]; read-out: IC50,13.6 µM
CCOc1ccc(OCCC(O)CN(C)Cc2c(C)nn(Cc3ccccc3C)c2C)cc1 (stereo not given),IC50,Toll-like receptor 4 [1]; read-out: IC50,54.6 µM
Cc1nn(Cc2ccccc2Cl)c(C)c1CN(C)CC(O)CCOc1ccc(F)cc1 (stereo not given),IC50,Toll-like receptor 4 [1]; read-out: IC50,55.4 µM
Cc1nn(Cc2ccccc2F)c(C)c1CN(C)CC(O)COc1cccc2[nH]c3ccccc3c12 (stereo not given),IC50,Toll-like receptor 4 [1]; read-out: IC50,34.6 µM
C/N=C/c1cn(CC(O)COc2cccc3[nH]c4ccccc4c23)cn1 (stereo not given),IC50,Toll-like receptor 4 [1],Not Active
Cc1nn(Cc2ccccc2Cl)cc1CN(C)CC(O)COc1cccc2[nH]c3ccccc3c12 (stereo not given),IC50,Toll-like receptor 4 [1],Not Active
Cc1ccc(OCCC(O)CN(C)Cc2c(C)nn(Cc3ccccc3Cl)c2C)cc1 (stereo not given),IC50,Toll-like receptor 4 [1]; read-out: IC50,51.5 µM
CCCc1ccc(OCCC(O)CN(C)Cc2c(C)nn(Cc3ccccc3Cl)c2C)cc1 (stereo not given),IC50,Toll-like receptor 4 [1]; read-out: IC50,24.7 µM
CCOc1ccc(OCC(O)CN(C)Cc2c(C)nn(Cc3ccccc3Cl)c2C)cc1 (stereo not given),Ratio,HCN2 channel [2],0.73
same,IC50,Toll-like receptor 4 [1]; read-out: IC50,34.2 µM
same,Ratio,HCN4 channel [3],0.75
CCc1ccc(OCCC(O)CN(C)Cc2c(C)nn(Cc3ccccc3Cl)c2C)cc1 (stereo not given),IC50,Toll-like receptor 4 [1]; read-out: IC50,26 µM
OC(CNc1ccc(F)cc1)COc1cccc2[nH]c3ccccc3c12 (stereo not given),Ratio,HCN2 channel [2],1
same,IC50,Toll-like receptor 4 [1],Not Active
same,Ratio,HCN4 channel [3],0.82
OC(CNc1ccc2c(c1)-c1ccccc1C2)COc1cccc2[nH]c3ccccc3c12 (stereo not given),IC50,Toll-like receptor 4 [1]; read-out: IC50,12.4 µM
CCOc1ccc(OCCC(O)CNCCOc2ccccc2OC)cc1 (stereo not given),IC50,Toll-like receptor 4 [1],Not Active
COc1ccccc1OCCNCC(O)CCOc1cccc2[nH]c3ccccc3c12 (stereo not given),IC50,Toll-like receptor 4 [1]; read-out: IC50,32.5 µM
CCOc1ccc(OCCC(O)CN(C)Cc2c(C)nn(Cc3ccc(Cl)cc3)c2C)cc1 (stereo not given),IC50,Toll-like receptor 4 [1]; read-out: IC50,25.9 µM
Cc1nn(Cc2ccccc2Cl)c(C)c1CN(C)CC(O)COc1cccc2[nH]c3ccccc3c12 (stereo not given),Ratio,HCN2 channel [2],0.7
same,Activity,[4],Non-Toxic
same,inhibition,Toll-like receptor 4 [5],Dose-dependent effect
same,inhibition,Toll-like receptor 4 [6],> 90%
same,inhibition,[7],Dose-dependent effect
same,IC50,Toll-like receptor 4 [1]; read-out: IC50,12.4 µM
same,inhibition,Toll-like receptor 4 [8],80%
same,TIME,HCN2 channel [9],0.000248 h
same,TIME,HCN4 channel [10],0.000597 h
same,Ratio,HCN4 channel [3],0.5
same,inhibition,[11],Dose-dependent effect
same,TIME,HCN4 channel [12],2.22e-05 h
same,V1/2,HCN4 channel [13],-28.8 mV
same,TIME,HCN2 channel [14],1.47e-05 h
same,V1/2,HCN2 channel [15],-21.4 mV
OC(CNc1ccc2ccccc2c1)COc1cccc2[nH]c3ccccc3c12 (stereo not given),IC50,Toll-like receptor 4 [1]; read-out: IC50,28.5 µM
Cc1nn(Cc2ccccc2Cl)c(C)c1CN(C)CC(O)CCOc1ccc(C(C)(C)C)cc1 (stereo not given),IC50,Toll-like receptor 4 [1]; read-out: IC50,16.7 µM
OC(CNc1ccc(-c2ccccc2)cc1)COc1cccc2[nH]c3ccccc3c12 (stereo not given),IC50,Toll-like receptor 4 [1]; read-out: IC50,21.7 µM
CCOc1ccc(OCCC(O)CN(C)Cc2c(C)nn(Cc3ccccc3Cl)c2C)cc1 (stereo not given),IC50,Toll-like receptor 4 [1],Not Active
CCOc1ccc(OCC(O)CNCCOc2ccccc2OC)cc1 (stereo not given),IC50,Toll-like receptor 4 [1],Not Active
Cc1nn(Cc2ccccc2)c(C)c1CN(C)CC(O)COc1cccc2[nH]c3ccccc3c12 (stereo not given),IC50,Toll-like receptor 4 [1]; read-out: IC50,31.5 µM
O=C1c2ccccc2C(=O)c2cc(NCC(O)COc3cccc4[nH]c5ccccc5c34)ccc21 (stereo not given),IC50,Toll-like receptor 4 [1],Not Active
CCOc1ccc(OCCC(O)CN(C)Cc2c(C)nn(Cc3ccccc3F)c2C)cc1 (stereo not given),IC50,Toll-like receptor 4 [1],Not Active
